CCR6 antag: CCR6 receptor antagonists, primary screen, cell-based, CHO-K1, luminescence, beta-arrestin, uHTS. C-C chemokine receptor type 6 (Homo sapiens), P51684. CHO-K1 CCR6 PathHunter beta-arrestin, CCL20-stimulated. inhibition, % at 20 µM. actives 0.49% (n = 340,000). AID 493098, 2011;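 active = compounds whose inhibition of the agonist-driven luminescence signal at 20 µM reaches about 50%, limit read from the data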;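 also: cells stimulated with CCL20 at 14 nM final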
m5-HT2A agonist: mouse Htr2a agonists via beta-arrestin recruitment, primary screen, cell-based, luminescence; activation, % at 7.6 µM; AID 624169, 2012; CHO-K1 mHTR2A beta-arrestin complementation; percent of 30 µM serotonin response; actives 0.66% (n = 360,000); 5-hydroxytryptamine receptor 2A (Mus musculus), P35363;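 active = activation above a run cutoff, the mean activation of all tested compounds plus 3 SD, cut at about 14% in these data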
APJ antag: antagonists of human apelin receptor APJ, primary screen, CHO-K1 cells, beta-arrestin complementation, luminescence; inhibition, % at 20 µM; P35414; actives 0.32% (n = 330,000); AID 2521, 2010;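 active = inhibition above about 40% at 20 µM, limit read from the data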;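 also: cells challenged with 10 nM apelin-13 agonist together with compound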
APJ ag: agonists of human apelin receptor APJ, primary screen, CHO-K1 cells, PathHunter beta-arrestin, luminescence; actives 0.11% (n = 330,000); activation, % at 20 µM; 0% DMSO wells, 100% apelin;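 active = activation more than six SD over the plate average, tested at 20 µM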
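Assay system: CHO-K1 APJ beta-arrestin complementation cell line / Compound: single test compound dose, 20 µM final, 1% DMSO / Times: overnight seeding, 90 min compound at 25 °C, 1 h detection / Technique: beta-gal luminescence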
EBI2 antag: EBI2 receptor antagonists, beta-arrestin recruitment, primary screen, cell-based, luminescence, 7a,25-OHC stimulation, uHTS; G-protein coupled receptor 183 (Homo sapiens), P32249; 7a,25-OHC stimulated; inhibition, % at 5 µM; actives 0.81% (n = 360,000); in the data active = inhibition above about 38%;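 also: enzyme fragment complementation signal reports receptor beta-arrestin coupling in cells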
CXCR6 block: CXCR6 receptor inhibitors, primary screen, cell-based, beta-arrestin, luminescence, CHO-K1 PathHunter, 1536-well | C-X-C chemokine receptor type 6 (Homo sapiens), O00574 | inhibition, % at 20 µM | actives 0.36% (n = 360,000); in the data active = inhibition above about 34%, passing the limit was not always enough;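 also: antagonist mode with CXCL16 agonist at 10 nM final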
MOR ag counter: OPRM1 agonists via beta-arrestin recruitment, confirmation, counter-screen for mouse HTR2A agonist project, cell-based, luminescence, single concentration; shares compounds with m5-HT2A agonist; U2OS OPRM1 beta-arrestin PathHunter; DMSO 0%, DAMGO 9.3 µM 100%; activation, % at 9.3 µM; actives 5.3% (n = 2,300);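 active = mean activation above the mean of DMSO-only wells plus 3 SD, cut at about 0.5% in these data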
Target sequence (P35372 whole entry, looked up): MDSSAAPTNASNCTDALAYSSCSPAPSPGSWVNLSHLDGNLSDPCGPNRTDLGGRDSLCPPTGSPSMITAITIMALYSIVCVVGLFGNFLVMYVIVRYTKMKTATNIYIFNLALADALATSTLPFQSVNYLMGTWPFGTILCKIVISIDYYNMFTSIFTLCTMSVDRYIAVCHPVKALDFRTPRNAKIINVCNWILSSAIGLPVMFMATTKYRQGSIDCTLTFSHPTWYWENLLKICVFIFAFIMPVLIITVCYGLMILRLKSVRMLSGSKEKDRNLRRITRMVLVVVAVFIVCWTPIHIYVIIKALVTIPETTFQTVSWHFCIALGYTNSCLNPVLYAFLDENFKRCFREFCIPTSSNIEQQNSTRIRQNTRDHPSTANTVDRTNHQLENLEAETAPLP
HTR2A ag conf: mouse HTR2A agonists, beta-arrestin recruitment, confirmation, cell-based, luminescence, CHO-K1 PathHunter, triplicate; shares compounds with m5-HT2A agonist; DMSO 0%, 30 µM serotonin 100%; activation, % at 7.6 µM; actives 19% (n = 2,300);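 active = mean activation across triplicates above the hit threshold derived in the original primary screen, cut at about 15% in these data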
Of the large screens only hits and unclear results are named; the others gave an inactive call (follow-up assays come after a bar, where shown). Hits are enriched below; roughly 2.1% of the tested compounds scored in any of these assays.

COc1ccc(C)c2sc(N(CCN(C)C)C(=O)/C=C/c3cccs3)nc12	m5-HT2A agonist 24.2 | MOR ag counter 1.0 | HTR2A ag conf inactive
CCOc1ccc(CCN2C(=O)C(=O)N([C@@H](Cc3ccccc3)CN3CCC[C@@H]3CN3C(=O)C(=O)NC[C@@H]3Cc3ccc(O)cc3)C[C@@H]2Cc2ccccc2)cc1	none (no result: CCR6 antag, APJ antag, APJ ag)
Cc1ccc(-c2cc(C(=O)NCc3ccco3)c3ccccc3n2)s1	m5-HT2A agonist 15.5 | MOR ag counter inactive | HTR2A ag conf inactive
COc1ccc(S(=O)(=O)N2CCN(C(=O)COc3ccccc3)CC2)cc1	none
CC(C)=NNC(=O)C1=NNC(=O)C1	none
Cc1ccc(NC(=O)CCN2C(=O)c3ccccc3C2=O)cc1	m5-HT2A agonist 23.0 | MOR ag counter inactive | HTR2A ag conf inactive
C=CCOC(=O)c1[nH]c2c(c1C)C(=O)CC(c1cc(OC)c(OC)c(OC)c1)C2 (configuration not stated)	none
CCC(=O)N1CCc2cc(S(=O)(=O)CCC(=O)N3CCN(c4ccccc4)CC3)ccc21	none
C[C@H](CO)N1C[C@H](C)[C@@H](CN(C)CC2CC2)Oc2c(NC(=O)Cc3ccccc3)cccc2C1=O	m5-HT2A agonist 16.3 | MOR ag counter inactive | HTR2A ag conf inactive
Brc1ccccc1/C=N/N1CCCCC1	none
Cc1cccc(C(=O)NCC(=O)OCC(=O)N2CCCCC2)c1	none
COc1cc(C(=O)OCC(=O)NCc2ccc(F)cc2)ccc1OCC(C)C	none
Cc1ccc(C(=O)NCCNC(=O)CN2CCOCC2)cc1	m5-HT2A agonist 14.6 | MOR ag counter inactive | HTR2A ag conf inactive
COc1ccc(CC(=O)Nc2cc(C)on2)cc1OC	m5-HT2A agonist 15 | MOR ag counter inactive | HTR2A ag conf inactive
COC(=O)C1=C(CS(=O)(=O)c2ccc(C)cc2)NC(=O)NC1c1ccc(OC)c(OC)c1 (configuration not stated)	none
CCc1noc(N)c1C(=O)Nc1ccc(Cl)cc1	none
c1ccc(Nc2nc(N3CCCCC3)nc(N3CCCCC3)n2)cc1	none
O=c1[nH]c(N/N=C/c2ccccc2Br)nnc1-c1ccccc1	none
C#C[C@]1(O)CCC2C3CCC4=CC(=O)CC[C@@H]4C3CC[C@@]21C (some centres not stated)	m5-HT2A agonist 15 | MOR ag counter inactive | HTR2A ag conf inactive
COc1ncc(-c2ccc3c(c2)S(=O)(=O)c2cccc(C(=O)O)c2C3=O)cn1	m5-HT2A agonist 17.9 | MOR ag counter inactive | HTR2A ag conf inactive
Cc1ccc(C(C(=O)NCc2ccccc2)N(C(=O)c2csnn2)C2CC2)cc1 (configuration not stated)	m5-HT2A agonist 19 | MOR ag counter inactive | HTR2A ag conf inactive
Cc1ccc([C@@H]2[C@@H]3C(=O)N(C)C(=O)[C@@H]3[C@]3(C)C(=O)N(Cc4ccccn4)CC(=O)N23)o1	m5-HT2A agonist 16.6 | MOR ag counter inactive | HTR2A ag conf inactive
CC(CN1CCCCC1)C(=O)NNC(=O)C12CC3CC(CC(C3)C1)C2 (configuration not stated)	m5-HT2A agonist 16.0 | MOR ag counter inactive | HTR2A ag conf inactive
c1ccc(N2CCN(Cc3ccsc3)CC2)nc1	m5-HT2A agonist 35.4 | MOR ag counter inactive | HTR2A ag conf 102.2
CSc1ccccc1C(=O)N1CCC(CCC(=O)NC2CC2)CC1	m5-HT2A agonist 15 | MOR ag counter inactive | HTR2A ag conf inactive
O=C(O)C(O)C(O)C(O)C(O)C(=O)O (configuration not stated) (tested in a mixture with another compound)	m5-HT2A agonist 20 | MOR ag counter inactive | HTR2A ag conf inactive
Cc1cccc(CN2CCN(c3ccccn3)CC2)c1	m5-HT2A agonist 31.5 | MOR ag counter inactive | HTR2A ag conf 92.3
CN1CCN(S(=O)(=O)c2cccc(C(=O)Nc3cc(C(N)=O)cc(C(N)=O)c3)c2)CC1	m5-HT2A agonist 16 | MOR ag counter inactive | HTR2A ag conf inactive
Cc1cc(-c2nc(C)c(C(=O)NNS(=O)(=O)c3ccc(Cl)cc3Cl)s2)no1	none
CCc1nnc(NC(=O)c2ccc(-c3ccccc3F)o2)s1	none
N#Cc1ccc(CN2CCN(C(=O)CCNS(=O)(=O)c3ccc(F)c(F)c3)CC2)cc1	none
Cn1c(=O)[nH]c(=O)c2c1nc(N1CCCC1)n2CCO	m5-HT2A agonist 22.0 | MOR ag counter inactive | HTR2A ag conf inactive
Cc1cccc2sc(NNC(=O)c3ccc(S(=O)(=O)N4CC(C)CC(C)C4)cc3)nc12 (configuration not stated)	m5-HT2A agonist 15 | MOR ag counter inactive | HTR2A ag conf inactive
COc1ccc(N(Cc2ccco2)C(=O)c2ccccc2F)cc1OC	none
O=C(Nc1ccc(C(=O)O)cc1)/C(=C\c1ccccc1)NC(=O)c1ccccc1	m5-HT2A agonist 18 | MOR ag counter inactive | HTR2A ag conf inactive
CCNc1nc(OC)nc(Oc2ccc(=O)n(-c3ccccc3)n2)n1	m5-HT2A agonist 18.1 | MOR ag counter inactive | HTR2A ag conf inactive
COc1ccc(-c2nc3c([nH]2)c(=O)n(C)c(=O)n3C)c(OC)c1	none
COc1ccccc1CCNC(=O)CCn1c(=O)oc2ccccc21	none
Cn1c2c(c(=O)n(C)c1=O)NC1(N2)C(=O)Nc2ccccc21 (configuration not stated)	none
NC[C@H](O)c1ccc(O)c(O)c1	m5-HT2A agonist 36 | MOR ag counter inactive | HTR2A ag conf 143
C=CCn1c(=O)/c(=C/c2ccc(C)o2)s/c1=C(/C#N)C(=O)c1ccccc1	m5-HT2A agonist 14.8 | MOR ag counter inactive | HTR2A ag conf inactive
CCOc1ccccc1NC(=O)CCN1CCN(S(=O)(=O)c2ccc(Br)cc2)CC1	m5-HT2A agonist 17 | MOR ag counter inactive | HTR2A ag conf inactive
CCCOc1ccc(C(=O)NNC(=S)NC(C)=O)cc1	none
CCc1ccc(C2NC(=S)NC3=C2C(=O)N(c2ccccc2OC)C(c2ccc(CC)cc2)N3)cc1 (configuration not stated)	m5-HT2A agonist 37 | MOR ag counter inactive | HTR2A ag conf inactive
O=C(C[C@H]1C/C=C\CCC(=O)OC[C@H]2CCCN2C1=O)NCCO	m5-HT2A agonist 19.5 | MOR ag counter inactive | HTR2A ag conf inactive

Screens from PubChem.
